Shown are actives, neighbours in structure and some others; about 2.9% of the full set was active somewhere.
TRPC4 inh: inhibitors of mouse TRPC4 channel, primary screen, Fluo4 calcium, HEK293 TRPC4beta/mu-opioid cells; actives 0.39% (n = 300,000); B-score at 10 µM; DAMGO-evoked Fluo4 calcium flux; active compounds read low;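 active = B-score over 3 SD under the library average, no early fluorescence shift, positive overall ratio signal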
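test system = HEK293 cells with stable TRPC4beta plus mu-opioid receptor expression | detection = Fluo4 Ca2+ flux fluorescence | read-out = integrated fluorescence ratio relative to baseline, converted to per-well B score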
TRPC4 agonist: activators of mouse TRPC4 channel, primary screen, Fluo4 calcium, HEK293 TRPC4beta/mu-opioid cells; Short transient receptor potential channel 4 (Mus musculus), Q9QUQ5; Fluo4 calcium fluorescence; active compounds read high; B-score at 10 µM; actives 0.49% (n = 310,000);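 active = B-score above 5 SD of library B-scores, and initial fluorescence ratio not above library mean plus 5 SD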;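 note: positive B-score marks a calcium rise read as TRPC4 activation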
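Assay system: HEK293 stable line with TRPC4beta plus mu-opioid receptor; schedule: 45 min room-temperature Fluo4 loading, 110 s read; technique: kinetic Fluo4 calcium fluorescence; evaluation: integrated baseline-normalised fluorescence ratio, converted to per-well B score; controls: buffer (low) and maximal DAMGO (high)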
TRPC4 potent: positive allosteric modulators of TRPC4, primary screen, cell-based, mouse TRPC4beta, HEK293 mu-opioid, Fluo-4 calcium. DAMGO EC20, Fluo-4 Ca2+ flux; active compounds read high. actives 0.42% (n = 310,000). B-score at 10 µM. Short transient receptor potential channel 4 (Mus musculus), Q9QUQ5. AID 2227, 2009;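 active = B-score of calcium response area above 5 SD of library B-scores, with initial fluorescence ratio within 5 SD of library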
TRPC6 act: mouse TRPC6 channel activators, primary screen, cell-based, HEK293, membrane potential dye; actives 0.13% (n = 310,000); B-score at 10 µM; HEK293-TRPC6 membrane potential dye fluorescence; active compounds read high; Short transient receptor potential channel 6 (Mus musculus), Q61143; AID 2550, 2010;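 active = B-score of the integrated fluorescence ratio above library mean plus 3 SD, and starting fluorescence ratio within library mean plus 5 SD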;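 note: higher score means more depolarization so channel activation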
Target sequence (Q61143 whole entry, looked up): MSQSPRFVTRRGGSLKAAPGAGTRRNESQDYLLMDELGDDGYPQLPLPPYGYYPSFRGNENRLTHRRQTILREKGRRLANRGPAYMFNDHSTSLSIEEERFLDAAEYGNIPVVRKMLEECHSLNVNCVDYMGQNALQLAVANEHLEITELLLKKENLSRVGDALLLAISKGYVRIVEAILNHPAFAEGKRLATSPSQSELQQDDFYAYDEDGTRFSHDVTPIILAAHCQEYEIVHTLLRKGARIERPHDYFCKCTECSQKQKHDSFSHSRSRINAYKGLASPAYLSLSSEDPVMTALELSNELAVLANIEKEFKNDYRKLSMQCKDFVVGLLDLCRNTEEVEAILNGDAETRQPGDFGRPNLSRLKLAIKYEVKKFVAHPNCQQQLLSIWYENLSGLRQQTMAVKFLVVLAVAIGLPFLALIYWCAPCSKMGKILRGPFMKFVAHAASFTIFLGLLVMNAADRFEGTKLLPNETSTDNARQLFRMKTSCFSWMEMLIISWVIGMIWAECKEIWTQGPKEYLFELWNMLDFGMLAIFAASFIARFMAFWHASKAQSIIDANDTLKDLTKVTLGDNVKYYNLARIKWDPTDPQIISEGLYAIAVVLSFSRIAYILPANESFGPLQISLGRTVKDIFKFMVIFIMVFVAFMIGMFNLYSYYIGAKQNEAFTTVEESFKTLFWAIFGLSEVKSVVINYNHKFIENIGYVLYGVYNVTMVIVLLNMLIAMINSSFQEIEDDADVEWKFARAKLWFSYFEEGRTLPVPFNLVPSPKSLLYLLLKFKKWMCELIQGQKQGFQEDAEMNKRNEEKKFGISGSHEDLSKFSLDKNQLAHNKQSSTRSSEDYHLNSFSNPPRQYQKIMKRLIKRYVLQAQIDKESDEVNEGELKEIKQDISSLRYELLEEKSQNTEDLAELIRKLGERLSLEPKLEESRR
TRPC6 inhibitor: mouse TRPC6 channel inhibitors, primary screen, cell-based, HEK293, membrane potential dye; Short transient receptor potential channel 6 (Mus musculus), Q61143; ACh-evoked depolarization; active compounds read low; B-score at 10 µM; actives 1.1% (n = 310,000); AID 2553, 2010;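 active = B-score under library mean minus 3 SD, initial fluorescence not abnormally high, positive integrated signal ratio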;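 note: B-score derived from integrated fluorescence ratio over the kinetic read; more negative B-score means stronger inhibition of depolarization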
Kir21 inh: inhibitors of mouse Kir2.1 inward-rectifier potassium channel | Inward rectifier potassium channel 2 (Mus musculus), P35561 | HEK293-Kir2.1, FluxOR thallium flux fluorescence; active compounds read low | B-score at 10 µM | actives 0.85% (n = 310,000);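 active = fluorescence ratio B-score at or below minus 3 SD of library scores, with starting-brightness B-score within 2 SD, cut at about -4.2 in these data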;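 note: channel flux triggered by added potassium and thallium sulfate stimulus; B-score of peak minus minimum fluorescence over baseline after thallium stimulus; more negative B-score means stronger Kir2.1 block with less thallium influx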
A number is an active result; – = inactive.

SMILES	TRPC4 inh	TRPC4 agonist	TRPC4 potent	TRPC6 act	TRPC6 inhibitor	Kir21 inh
CC(C)(C)c1cnnn1-c1ccc(C(=O)CCl)cc1	–	–	–	–	–	-6.5
Cc1ccc(C)c(OCC(O)CN2CCc3ccccc3C2)c1C (configuration not stated)	–	–	–	–	–	-5.7
CC(C)c1ccc(/C=N/NC(=O)c2c(Cl)cnn2C)cc1	–	–	–	–	–	–
CCc1ccc2cccc3c2c1N=CN3C	–	–	–	–	–	–
O=C(NNC(=S)NC(=O)c1ccco1)c1ccc(F)cc1	–	67	–	–	–	–
CN(N)C(=S)Nc1ccc(Cl)cc1	–	–	–	–	–	–
O=C(CSc1nnc2scc(-c3ccccc3)n12)c1ccc2c(c1)OCCO2	–	–	–	–	–	–
COC(=O)CSc1nn(-c2ccc(F)cc2)c(=S)s1	-5	–	–	–	–	–
C/[N+]([O-])=C\c1cccc(OCCN2CCN(c3ncc(C(F)(F)F)cc3Cl)CC2)c1	–	–	12	–	–	–
CC(C)Cc1ccc(CN2CCCC(NC(=O)CSc3nncn3C)C2)cc1 (configuration not stated)	–	–	–	–	–	–
C=CCc1cccc(CNc2nc3ccccc3n2C(C)C)c1O	–	–	–	–	–	–
CN1CCN(C(=O)C23CC4CC(C)(CC(C)(C4)C2)C3)CC1	-6	–	–	–	–	–
Cc1ccc(C)c(N2C(=O)c3ccc(C(=O)OCC(=O)c4c(N)n(C)c(=O)n(C)c4=O)cc3C2=O)c1	–	–	11	–	–	–
CCN1C(N(C)CCc2cccs2)=N[C@@H](c2ccccc2)C(C(=O)OC)=C1C	-5	–	–	–	–	–
CCOc1ccccc1C(=O)N(CN1CCCC1=O)c1cccc(Cl)c1	–	46	–	–	–	–
O=c1c2ccc(Cl)cc2nc(-c2cccc(C(F)(F)F)c2)n1O	–	51	–	–	–	–
CCCn1c(=O)c2ccccc2n2c(SCCOc3ccc(C)cc3)nnc12	-6	–	–	–	–	–
O=C(CSc1ccc2ccccc2c1)N1CCN(c2ccc(O)cc2)CC1	–	–	–	–	–	-4.2
CN1CCN(CCCNC(=O)CCC(=O)N2CCOc3ccccc32)CC1	–	–	–	–	–	–
CCC(C(=O)NN1C(=O)c2ccccc2C1=O)c1ccccc1 (configuration not stated)	–	–	–	–	–	–
COc1ccc(CCN2CC(C(=O)OCC(=O)Nc3c(C)nn(-c4ccccc4)c3C)CC2=O)cc1OC (configuration not stated)	–	–	–	–	–	–
CC(C)CCn1c(=O)c2ccccc2n2c(CCC(=O)NC3CCN(Cc4ccccc4)CC3)nnc12	–	–	–	–	–	–
COc1ccc(C(=O)NNC(=S)NC(=O)c2ccco2)cc1	–	50	–	–	–	–
COCCNC(=O)/C(C#N)=C/c1ccccc1Br	–	–	13	–	–	–
CC(=O)Nc1ccc(N/C(N)=N/c2nc(C)cc(C)n2)cc1	–	–	–	–	–	–
CN(CC(=O)NC1CCCc2ccccc21)C1CCCCC1 (configuration not stated)	-5	–	–	–	–	–
Cc1nc(N2CCN(Cc3ccccc3)CC2)nc2c1C(=O)CC(c1ccco1)C2 (configuration not stated)	–	–	–	–	–	-5.3
O=C(Nc1cc(S(=O)(=O)N2CCOCC2)ccc1OCC(F)(F)F)C1=COCCO1	–	–	–	–	–	–
OC1(c2ccc3c(c2)OCO3)CCN(Cc2ccc(F)cc2)CC1	–	–	–	–	–	-4.5
FC(F)(F)c1cnc(N2CCCN(C(=S)Nc3ccccc3)CC2)c(Cl)c1	–	159	–	–	–	–

Bioassay records (PubChem)
